Assay results as given in ChEMBL document CHEMBL4257477, “5,6-Benzoflavones as cholesterol esterase inhibitors: synthesis, biological evaluation and docking studies” (Medchemcomm, 2018).
Calls of active or inactive are those of the source. The rule behind the calls is not given here.

Key:
[1] = Inhibition of porcine CEase using para-nitrophenyl butyrate as substrate preincubated with substrate for 5 mins followed by enzyme addition by spectrophotometric method; design: species or system Sus scrofa
Summary of the method: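 Porcine cholesterol esterase (10 ng mL–1 final) was assayed in pH 7.0 phosphate/NaCl buffer with 6 mM taurocholate, 3% acetonitrile, and 20 μM p-nitrophenyl butyrate at 25 °C. Test compounds in DMSO were preincubated 5 min, then the enzyme was added and A405 was monitored. IC50 came from four concentrations (1, 5, 10, 25 nM), with means of triplicates.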

[2] = species on record: Sus scrofa; assay: Inhibition of porcine CEase at 50 nM using para-nitrophenyl butyrate as substrate preincubated with substrate for 5 mins followed by enzyme addition by spectrophotometric method relative to control
[3] = species on record: Sus scrofa; assay: Mixed-type inhibition of porcine CEase at 1 to 50 nM using para-nitrophenyl butyrate as substrate preincubated with substrate for 5 mins followed by enzyme addition by Lineweaver-Burk plot analysis

Row | SMILES | IC50 [1] | inhibition [2] | inhibition [3]
1 | O=c1cc(-c2ccc(Br)cc2)oc2ccc3ccccc3c12 | 8.15 nM | > 60% | 
2 | CCOP(=O)(OCC)Oc1cc(O)c2c(=O)cc(-c3ccccc3)oc2c1 | 0.72 nM |  | 
3 | O=c1cc(-c2ccc(C(F)(F)F)cc2F)oc2ccc3ccccc3c12 | 23.1 nM | > 60% | 
4 | O=c1cc(-c2ccc(F)c(F)c2)oc2ccc3ccccc3c12 | 1.15 nM | > 60% | 
5 | O=c1cc(-c2ccc(F)cc2)oc2ccc3ccccc3c12 | 4.5 nM | > 60% | 
6 | O=c1cc(-c2c(F)cccc2F)oc2ccc3ccccc3c12 | 1.19 nM | > 60% | 
7 | O=c1cc(-c2ccc(F)cc2F)oc2ccc3ccccc3c12 | 1.46 nM | > 60% | 
8 | O=c1cc(-c2ccc(CCl)cc2)oc2ccc3ccccc3c12 | 22.2 nM | > 60% | 
9 | O=c1cc(-c2cccc(F)c2)oc2ccc3ccccc3c12 | 3.9 nM | > 60% | 
10 | O=c1cc(-c2cc(F)ccc2C(F)(F)F)oc2ccc3ccccc3c12 | 27.8 nM | > 60% | 
11 | O=c1cc(-c2ccccc2C(F)(F)F)oc2ccc3ccccc3c12 | 31.4 nM | > 60% | 
12 | O=c1cc(-c2ccc(I)cc2)oc2ccc3ccccc3c12 | 13.1 nM | > 60% | 
13 | O=c1cc(-c2cc(F)cc(F)c2)oc2ccc3ccccc3c12 | 0.99 nM | > 60% | 

Next, values leading:

Row | IC50 [1] | inhibition [2] | inhibition [3] | SMILES
14 | 0.83 nM | > 60% |  | O=c1cc(-c2cccc(Cl)c2)oc2ccc3ccccc3c12
15 | 2.59 nM | > 60% |  | O=c1cc(-c2ccccc2F)oc2ccc3ccccc3c12
16 | 16.4 nM | > 60% |  | O=c1cc(-c2cccc([N+](=O)[O-])c2)oc2ccc3ccccc3c12
17 | 0.73 nM | > 60% | Active | O=c1cc(-c2cccc(Cl)c2Cl)oc2ccc3ccccc3c12
18 | 9.55 nM | > 60% |  | O=c1cc(-c2ccccc2I)oc2ccc3ccccc3c12
19 | 51.1 nM |  |  | O=c1cc(-c2ccccc2)oc2ccc3ccccc3c12 [BETA-NAPHTHOFLAVONE]
20 | 18 nM | > 60% |  | O=c1cc(-c2ccc([N+](=O)[O-])cc2)oc2ccc3ccccc3c12
21 | 29.2 nM | > 60% |  | O=c1cc(-c2c(F)cccc2C(F)(F)F)oc2ccc3ccccc3c12
22 | 9.8 nM | > 60% |  | O=c1cc(-c2cc([N+](=O)[O-])cc([N+](=O)[O-])c2)oc2ccc3ccccc3c12
23 | 1.08 nM | > 60% |  | O=c1cc(-c2cc(F)ccc2F)oc2ccc3ccccc3c12
24 | 6.01 nM | > 60% |  | O=c1cc(-c2cccc(Br)c2)oc2ccc3ccccc3c12
25 | 4.69 nM | > 60% |  | O=c1cc(-c2ccccc2Br)oc2ccc3ccccc3c12
26 | 29.1 nM | > 60% |  | O=c1cc(-c2cc(F)cc(C(F)(F)F)c2)oc2ccc3ccccc3c12
27 | 20.1 nM | > 60% |  | O=c1cc(-c2cccc(CCl)c2)oc2ccc3ccccc3c12
